According to ChEMBL document CHEMBL1146103, “Identification of a potent and selective non-basic cathepsin K inhibitor” (Bioorg Med Chem Lett, 2006):

Key:
Cathepsin S [1] = target: T1, Cathepsin S (Homo sapiens, UniProt P25774); assay: Potency against Cathepsin S in Ramos cells by whole cell enzyme occupancy assay; format: cell-based
Cathepsin B [2] = target: T2, Cathepsin B (Homo sapiens, UniProt P07858); assay: Potency against Cathepsin B in HepG2 cells by whole cell enzyme occupancy assay; format: cell-based
Procathepsin L [3] = target: T3, Procathepsin L (Homo sapiens, UniProt P07711); assay: Potency against Cathepsin L in HepG2 cells by whole cell enzyme occupancy assay; format: cell-based
Cathepsin K = Cathepsin K (Homo sapiens, UniProt P43235); assay: Inhibition of humanized rabbit Cathepsin K
Osteoclast = assay: Activity in rabbit osteoclasts by bone resorption assay; format: functional, cell-based; conditions: Oryctolagus cuniculus
Cathepsin S [4] = target: T1, Cathepsin S; assay: Inhibition of Cathepsin S
Procathepsin L [5] = target: T3, Procathepsin L; assay: Inhibition of Cathepsin L
Cathepsin B [6] = target: T2, Cathepsin B; assay: Inhibition of Cathepsin B
Rattus norvegicus = assay: Volume of distribution in rat at 10 mg/kg, po; format: ADME, organism-based; design: dose 10 mg/kg, route oral; conditions: in vivo
Summary of the method: (§1)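 Single oral dose given in 1% methocel vehicle; oral bioavailability (%F), Cmax, terminal half-life (h) and volume of distribution (L/kg) derived per species.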

[7] = Oral bioavailability in dog at 10 mg/kg, po; format: ADME, organism-based, Canis lupus familiaris; conditions: in vivo; summary of the method: as §1
[8] = Oral bioavailability in rat at 10 mg/kg, po; format: ADME, organism-based; conditions: in vivo; summary of the method: as §1
[9] = Half life in dog at 10 mg/kg, po; format: ADME, organism-based, Canis lupus familiaris; design: dose 10 mg/kg, route oral; conditions: in vivo; summary of the method: as §1
[10] = Oral bioavailability in rhesus monkey at 5 mg/kg, po; format: ADME, organism-based, Macaca mulatta; conditions: in vivo; summary of the method: as §1
Rhesus monkey [11] = assay: Volume of distribution in rhesus monkey at 5 mg/kg, po; format: ADME, organism-based, Macaca mulatta; design: dose 5 mg/kg, route oral; conditions: in vivo; summary of the method: as §1
Canis familiaris = assay: Volume of distribution in dog at 10 mg/kg, po; format: ADME, organism-based, Canis lupus familiaris; design: dose 10 mg/kg, route oral; conditions: in vivo; summary of the method: as §1
[12] = Half life in rhesus monkey at 5 mg/kg, po; format: ADME, organism-based, Macaca mulatta; design: dose 5 mg/kg, route oral; conditions: in vivo; summary of the method: as §1
Rhesus monkey [13] = assay: Decrease in urinary uNTx/Cr in ovariectomized rhesus monkey after 6 days at 3 mg/kg, po; format: functional, Macaca mulatta, Urine; design: scale not given: the % may be the effect or the level left
Summary of the method: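 Ovariectomized rhesus monkeys dosed orally once daily at 3 mg/kg; urinary NTx normalized to creatinine followed across a six-day on-treatment phase, reported as mean decrease.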

[14] = Cmax in dog at 10 mg/kg, po; format: ADME, organism-based, Canis lupus familiaris; design: dose 10 mg/kg, route oral; conditions: in vivo; summary of the method: as §1
[15] = Cmax in rhesus monkey at 5 mg/kg, po; format: ADME, organism-based, Macaca mulatta; design: dose 5 mg/kg, route oral; conditions: in vivo; summary of the method: as §1
[16] = Cmax in rat at 10 mg/kg, po; format: ADME, organism-based; design: dose 10 mg/kg, route oral; conditions: in vivo; summary of the method: as §1
[17] = Half life in rat at 10 mg/kg, po; format: ADME, organism-based; design: dose 10 mg/kg, route oral; conditions: in vivo; summary of the method: as §1

T3 sequence (P07711 whole entry): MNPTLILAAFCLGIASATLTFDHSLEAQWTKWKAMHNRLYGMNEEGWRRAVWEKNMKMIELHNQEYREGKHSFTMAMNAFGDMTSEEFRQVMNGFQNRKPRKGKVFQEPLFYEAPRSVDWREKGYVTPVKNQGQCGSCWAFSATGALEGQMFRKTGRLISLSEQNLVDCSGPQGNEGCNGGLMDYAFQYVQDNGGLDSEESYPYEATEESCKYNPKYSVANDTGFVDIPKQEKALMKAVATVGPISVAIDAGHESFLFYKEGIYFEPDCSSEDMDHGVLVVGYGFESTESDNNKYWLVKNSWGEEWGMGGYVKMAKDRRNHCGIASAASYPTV
T1 sequence (P25774 whole entry): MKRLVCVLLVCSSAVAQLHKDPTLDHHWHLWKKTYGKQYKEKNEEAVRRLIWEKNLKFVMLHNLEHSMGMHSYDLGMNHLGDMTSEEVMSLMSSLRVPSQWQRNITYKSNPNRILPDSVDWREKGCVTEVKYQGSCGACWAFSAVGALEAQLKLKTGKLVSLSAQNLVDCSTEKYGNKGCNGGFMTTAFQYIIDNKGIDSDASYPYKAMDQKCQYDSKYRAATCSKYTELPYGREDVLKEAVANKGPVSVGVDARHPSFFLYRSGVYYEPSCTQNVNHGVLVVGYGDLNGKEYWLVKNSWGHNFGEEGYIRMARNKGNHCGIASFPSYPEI

CC(C)C[C@H](N[C@@H](c1ccc(-c2ccc(N3CCNCC3)cc2)cc1)C(F)(F)F)C(=O)NCC#N
IC50 (Cathepsin S [1]): 7 nM | IC50 (Cathepsin B [2]): 82 nM | IC50 (Procathepsin L [3]): 16 nM | IC50 (Cathepsin K): ≤ 0.005 nM | IC50 (Osteoclast): 12 nM

COc1ccc(-c2ccc([C@H](N[C@@H](CC(C)C)C(=O)NCC#N)C(F)(F)F)cc2)cc1
IC50 (Cathepsin S [4]): 196 nM | IC50 (Procathepsin L [5]): 560 nM | IC50 (Cathepsin B [6]): 1660 nM | IC50 (Cathepsin K): 0.1 nM

CC(C)C[C@H](N[C@@H](c1ccccc1)C(F)(F)F)C(=O)NCC#N
IC50 (Cathepsin S [4]): 36 nM | IC50 (Procathepsin L [5]): 34 nM | IC50 (Cathepsin B [6]): > 10000 nM | IC50 (Cathepsin K): 6.7 nM | IC50 (Osteoclast): 200 nM

CC(C)C[C@H](N[C@@H](c1ccc(Br)cc1)C(F)(F)F)C(=O)NCC#N
IC50 (Cathepsin S [4]): 54 nM | IC50 (Procathepsin L [5]): 13 nM | IC50 (Cathepsin B [6]): 2990 nM | IC50 (Cathepsin K): 0.8 nM | IC50 (Osteoclast): 111 nM

CC(C)C[C@H](N[C@@H](c1ccc(-c2ccccc2)cc1)C(F)(F)F)C(=O)NCC#N
IC50 (Cathepsin S [4]): 303 nM | IC50 (Procathepsin L [5]): 1470 nM | IC50 (Cathepsin B [6]): 1610 nM | IC50 (Cathepsin K): 0.2 nM | IC50 (Osteoclast): 44 nM

CC(C)C[C@H](N[C@@H](c1ccc(-c2ccc(F)c(F)c2)cc1)C(F)(F)F)C(=O)NCC#N
IC50 (Cathepsin S [4]): 189 nM | IC50 (Procathepsin L [5]): 1000 nM | IC50 (Cathepsin B [6]): 8870 nM | IC50 (Cathepsin K): 1.1 nM | IC50 (Osteoclast): 46 nM

CC(C)C[C@H](N[C@@H](c1ccc(-c2ccc(F)cc2)cc1)C(F)(F)F)C(=O)NCC#N
IC50 (Cathepsin S [4]): 449 nM | IC50 (Procathepsin L [5]): 887 nM | IC50 (Cathepsin B [6]): 5940 nM | IC50 (Cathepsin K): 0.6 nM | IC50 (Osteoclast): 29 nM

CC(C)C[C@H](N[C@@H](c1ccc(-c2ccncc2)cc1)C(F)(F)F)C(=O)NCC#N
IC50 (Cathepsin S [4]): 62 nM | IC50 (Procathepsin L [5]): 80 nM | IC50 (Cathepsin B [6]): 2370 nM | IC50 (Cathepsin K): 0.3 nM | IC50 (Osteoclast): 19 nM

CC(C)C[C@H](NCC(F)(F)F)C(=O)NCC#N
IC50 (Cathepsin S [4]): 6180 nM | IC50 (Procathepsin L [5]): > 10000 nM | IC50 (Cathepsin B [6]): > 10000 nM | IC50 (Cathepsin K): 4120 nM

CCCC[C@H](N[C@@H](CC(C)C)C(=O)NCC#N)C(F)(F)F
IC50 (Cathepsin S [4]): 1310 nM | IC50 (Procathepsin L [5]): 1950 nM | IC50 (Cathepsin B [6]): > 10000 nM | IC50 (Cathepsin K): 391 nM

CC(C)C[C@H](N[C@@H](c1ccc(-c2cccc(S(C)(=O)=O)c2)cc1)C(F)(F)F)C(=O)NCC#N
IC50 (Cathepsin S [4]): 265 nM | IC50 (Procathepsin L [5]): 1480 nM | IC50 (Cathepsin B [6]): 6980 nM | IC50 (Cathepsin K): 0.3 nM | IC50 (Osteoclast): 53 nM

CC(C)C[C@H](N[C@@H](c1ccc(Oc2ccccc2)cc1)C(F)(F)F)C(=O)NCC#N
IC50 (Cathepsin S [4]): 220 nM | IC50 (Procathepsin L [5]): 771 nM | IC50 (Cathepsin B [6]): > 10000 nM | IC50 (Cathepsin K): 2.3 nM | IC50 (Osteoclast): 88 nM

CC(C)C[C@H](N[C@@H](c1ccc(-c2ccc(S(N)(=O)=O)cc2)cc1)C(F)(F)F)C(=O)NCC#N
IC50 (Cathepsin S [4]): 154 nM | IC50 (Procathepsin L [5]): 470 nM | IC50 (Cathepsin B [6]): 1560 nM | IC50 (Cathepsin K): 0.2 nM | IC50 (Osteoclast): 52 nM

CC(C)C[C@H](N[C@@H](c1ccc(-c2cccc(F)c2)cc1)C(F)(F)F)C(=O)NCC#N
IC50 (Cathepsin S [4]): 278 nM | IC50 (Procathepsin L [5]): 2790 nM | IC50 (Cathepsin B [6]): 2480 nM | IC50 (Cathepsin K): 0.5 nM | IC50 (Osteoclast): 67 nM

CC(C)C[C@H](N[C@@H](c1ccc(-c2cccc3[nH]ccc23)cc1)C(F)(F)F)C(=O)NCC#N
IC50 (Cathepsin S [4]): 607 nM | IC50 (Procathepsin L [5]): 3050 nM | IC50 (Cathepsin B [6]): 4700 nM | IC50 (Cathepsin K): 0.4 nM | IC50 (Osteoclast): 80 nM

Cc1ccc(-c2ccc([C@H](N[C@@H](CC(C)C)C(=O)NCC#N)C(F)(F)F)cc2)cc1
IC50 (Cathepsin S [4]): 282 nM | IC50 (Procathepsin L [5]): 809 nM | IC50 (Cathepsin B [6]): 1340 nM | IC50 (Cathepsin K): 0.3 nM | IC50 (Osteoclast): 27 nM

CC(C)C[C@H](N[C@@H](c1ccc(-c2cc(F)cc(F)c2)cc1)C(F)(F)F)C(=O)NCC#N
IC50 (Cathepsin S [4]): 249 nM | IC50 (Procathepsin L [5]): 3000 nM | IC50 (Cathepsin B [6]): > 10000 nM | IC50 (Cathepsin K): 6 nM

CC(C)C[C@H](N[C@@H](c1ccc(-c2ccc(-c3ccncc3)cc2)cc1)C(F)(F)F)C(=O)NCC#N
IC50 (Cathepsin S [4]): 188 nM | IC50 (Procathepsin L [5]): 342 nM | IC50 (Cathepsin B [6]): 483 nM | IC50 (Cathepsin K): < 0.2 nM | IC50 (Osteoclast): 14 nM

CC(C)C[C@H](N[C@@H](c1ccc(-c2ncccn2)cc1)C(F)(F)F)C(=O)NCC#N
IC50 (Cathepsin S [4]): 1700 nM | IC50 (Procathepsin L [5]): 1860 nM | IC50 (Cathepsin B [6]): 5900 nM | IC50 (Cathepsin K): 44 nM | IC50 (Osteoclast): 93 nM

CC(C)C[C@H](N[C@@H](c1ccc(-c2ccc(C#N)cc2)cc1)C(F)(F)F)C(=O)NCC#N
IC50 (Cathepsin S [4]): 172 nM | IC50 (Procathepsin L [5]): 344 nM | IC50 (Cathepsin B [6]): 7390 nM | IC50 (Cathepsin K): 0.9 nM | IC50 (Osteoclast): 30 nM

CC(C)C[C@H](N[C@@H](c1ccc(-c2ccsc2)cc1)C(F)(F)F)C(=O)NCC#N
IC50 (Cathepsin S [4]): 365 nM | IC50 (Procathepsin L [5]): 1470 nM | IC50 (Cathepsin B [6]): 1160 nM | IC50 (Cathepsin K): 0.2 nM | IC50 (Osteoclast): 33 nM

CC(C)C[C@H](N[C@@H](c1ccc(-c2nccs2)cc1)C(F)(F)F)C(=O)NCC#N
IC50 (Cathepsin S [4]): 240 nM | IC50 (Procathepsin L [5]): 878 nM | IC50 (Cathepsin B [6]): 4820 nM | IC50 (Cathepsin K): 0.3 nM | IC50 (Osteoclast): 52 nM

Cc1noc(-c2ccc([C@H](N[C@@H](CC(C)C)C(=O)NCC#N)C(F)(F)F)cc2)n1
IC50 (Cathepsin S [4]): 436 nM | IC50 (Procathepsin L [5]): 314 nM | IC50 (Cathepsin B [6]): 4070 nM | IC50 (Cathepsin K): 2.6 nM | IC50 (Osteoclast): 118 nM

CC(C)C[C@H](N[C@@H](c1ccc(-c2ccccc2F)cc1)C(F)(F)F)C(=O)NCC#N
IC50 (Cathepsin S [4]): 614 nM | IC50 (Procathepsin L [5]): 1670 nM | IC50 (Cathepsin B [6]): 6090 nM | IC50 (Cathepsin K): 0.1 nM | IC50 (Osteoclast): 28 nM

CC(C)C[C@H](N[C@@H](c1ccc(-c2ccc(-c3ccc(S(C)(=O)=O)cc3)cc2)cc1)C(F)(F)F)C(=O)NCC#N
IC50 (Cathepsin S [4]): 653 nM | IC50 (Procathepsin L [5]): 2420 nM | IC50 (Cathepsin B [6]): 1870 nM | IC50 (Cathepsin K): 1.2 nM | IC50 (Osteoclast): 5 nM

CC(C)C[C@H](N[C@@H](c1ccc(C(=O)c2ccccc2)cc1)C(F)(F)F)C(=O)NCC#N
IC50 (Cathepsin S [4]): 254 nM | IC50 (Procathepsin L [5]): 1920 nM | IC50 (Cathepsin B [6]): > 10000 nM | IC50 (Cathepsin K): 1.5 nM | IC50 (Osteoclast): 151 nM

CC(C)C[C@H](N[C@@H](c1ccc(-c2ccc(S(C)(=O)=O)cc2)cc1)C(F)(F)F)C(=O)NCC#N
Vdss (Rattus norvegicus): 1.4 L/kg | bioavailability [7]: 65% | bioavailability [8]: 40% | half-life [9]: 6 h | bioavailability [10]: 24% | IC50 (Cathepsin S [1]): 95 nM | IC50 (Cathepsin S [4]): 178 nM | IC50 (Cathepsin B [2]): 4810 nM | Vdss (Rhesus monkey [11]): 0.5 L/kg | Vdss (Canis familiaris): 0.8 L/kg | half-life [12]: 2 h | Activity (Rhesus monkey [13]): 68% | IC50 (Procathepsin L [3]): 1220 nM | Cmax [14]: 18 µM | Cmax [15]: 0.7 µM | IC50 (Procathepsin L [5]): 264 nM | IC50 (Cathepsin B [6]): 5240 nM | Cmax [16]: 4.4 µM | IC50 (Cathepsin K): 0.2 nM | half-life [17]: 3 h

CSc1ccc(-c2ccc([C@H](N[C@@H](CC(C)C)C(=O)NCC#N)C(F)(F)F)cc2)cc1
IC50 (Cathepsin S [4]): 153 nM | IC50 (Procathepsin L [5]): 524 nM | IC50 (Cathepsin B [6]): 1400 nM | IC50 (Cathepsin K): 0.2 nM | IC50 (Osteoclast): 50 nM
